In ChEMBL document CHEMBL1933058, “5-(2-amino-pyrimidin-4-yl)-1H-pyrrole and 2-(2-amino-pyrimidin-4-yl)-1,5,6,7-tetrahydro-pyrrolo[3,2-c]pyridin-4-one derivatives as new classes of selective and orally available Polo-like kinase 1 inhibitors” (Bioorg Med Chem Lett, 2012):
≈ marks a conversion by molar mass, not a printed value.

Experiments:
[1] = molecular target: Serine/threonine-protein kinase PLK1 (Homo sapiens, UniProt P53350); test: Inhibition of PLK1
[2] = molecular target: Serine/threonine-protein kinase PLK2 (Homo sapiens, UniProt Q9NYY3); test: Inhibition of PLK2
Chain of Serine/threonine-protein kinase PLK2 (Q9NYY3 whole entry): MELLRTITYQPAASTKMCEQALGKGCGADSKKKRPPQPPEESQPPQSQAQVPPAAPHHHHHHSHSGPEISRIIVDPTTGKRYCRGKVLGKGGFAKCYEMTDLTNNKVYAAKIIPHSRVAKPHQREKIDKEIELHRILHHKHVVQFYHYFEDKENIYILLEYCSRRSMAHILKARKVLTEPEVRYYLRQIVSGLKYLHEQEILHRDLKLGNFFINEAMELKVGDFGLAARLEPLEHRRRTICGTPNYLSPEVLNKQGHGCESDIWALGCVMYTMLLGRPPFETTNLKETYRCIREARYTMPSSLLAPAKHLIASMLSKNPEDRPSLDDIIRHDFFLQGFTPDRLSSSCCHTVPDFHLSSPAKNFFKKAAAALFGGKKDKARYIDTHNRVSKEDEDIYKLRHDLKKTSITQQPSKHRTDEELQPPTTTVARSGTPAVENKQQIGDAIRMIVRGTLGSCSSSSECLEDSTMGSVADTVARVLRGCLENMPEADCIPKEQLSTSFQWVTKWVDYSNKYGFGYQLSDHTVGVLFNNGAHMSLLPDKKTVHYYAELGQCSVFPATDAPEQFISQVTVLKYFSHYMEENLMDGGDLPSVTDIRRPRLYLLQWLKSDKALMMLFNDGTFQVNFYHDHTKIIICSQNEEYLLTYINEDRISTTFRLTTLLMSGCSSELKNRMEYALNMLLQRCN

[3] = molecular target: Cyclin-dependent kinase 2/cyclin A (Homo sapiens, UniProt P24941); test: Inhibition of CDK2/cyclin A; assay type: protein-complex assay
Aurora kinase A = molecular target: T1, Aurora kinase A (Homo sapiens, UniProt O14965); test: Inhibition of Aurora-A
T1 sequence (O14965 whole entry): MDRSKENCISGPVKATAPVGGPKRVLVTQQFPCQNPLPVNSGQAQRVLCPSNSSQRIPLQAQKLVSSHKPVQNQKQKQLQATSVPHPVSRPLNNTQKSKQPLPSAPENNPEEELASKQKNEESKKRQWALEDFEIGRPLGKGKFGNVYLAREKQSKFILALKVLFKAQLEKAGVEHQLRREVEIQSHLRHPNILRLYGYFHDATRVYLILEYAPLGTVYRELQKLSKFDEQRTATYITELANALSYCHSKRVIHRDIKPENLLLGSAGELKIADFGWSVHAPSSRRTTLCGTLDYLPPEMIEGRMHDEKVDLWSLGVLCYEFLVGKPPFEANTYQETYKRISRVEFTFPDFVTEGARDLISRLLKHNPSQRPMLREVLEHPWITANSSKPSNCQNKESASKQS

[4] = molecular target: Serine/threonine-protein kinase PLK3 (Homo sapiens, UniProt Q9H4B4); test: Inhibition of PLK3
Chain of Serine/threonine-protein kinase PLK3 (Q9H4B4 whole entry): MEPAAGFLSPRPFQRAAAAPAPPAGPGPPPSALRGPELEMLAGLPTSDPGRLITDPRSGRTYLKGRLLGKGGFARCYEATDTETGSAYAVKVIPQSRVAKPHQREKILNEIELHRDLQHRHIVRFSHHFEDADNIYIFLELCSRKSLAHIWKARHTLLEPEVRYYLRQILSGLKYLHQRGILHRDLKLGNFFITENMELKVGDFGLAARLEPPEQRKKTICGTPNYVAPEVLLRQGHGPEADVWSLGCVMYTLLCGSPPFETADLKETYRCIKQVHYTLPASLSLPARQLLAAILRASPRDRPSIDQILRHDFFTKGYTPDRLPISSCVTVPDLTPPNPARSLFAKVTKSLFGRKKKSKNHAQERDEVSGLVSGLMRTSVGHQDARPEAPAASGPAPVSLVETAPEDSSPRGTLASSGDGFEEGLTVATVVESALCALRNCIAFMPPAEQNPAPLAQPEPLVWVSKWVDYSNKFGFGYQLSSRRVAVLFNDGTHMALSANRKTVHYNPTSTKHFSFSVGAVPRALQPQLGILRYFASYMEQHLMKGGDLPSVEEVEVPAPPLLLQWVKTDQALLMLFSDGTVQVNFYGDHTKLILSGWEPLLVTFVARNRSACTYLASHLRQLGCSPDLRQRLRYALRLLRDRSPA

A2780 = test: Antiproliferative activity against human A2780 cells; assay type: functional, cell-based
[5] = AUC (0 to infinity) in Nu/Nu Balb Harlan mouse at 10 mg/kg, iv; assay type: ADME, organism-based; parameters: time infinity, dose 10 mg/kg, route intravenous; details: plasma
Summary of the method: (§1)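 Male Balb Nu/Nu mice (Harlan) received a single 10 mg/kg intravenous dose, n = 3 animals per study. Vehicle was either trifluoroacetate salt in dextrose or free base in 50% PEG 400/glucosate, depending on compound. Parameters were reported as mean ± standard deviation.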

[6] = Volume of distribution at steady state in Nu/Nu Balb Harlan mouse at 10 mg/kg, iv; assay type: ADME, organism-based; parameters: dose 10 mg/kg, route intravenous; details: in vivo, read-out: Vdss
[7] = AUC (0 to infinity) in Nu/Nu Balb Harlan mouse at 10 mg/kg, po; assay type: ADME, organism-based; parameters: time infinity, dose 10 mg/kg, route oral; details: plasma
[8] = Cmax in Nu/Nu Balb Harlan mouse at 10 mg/kg, po; assay type: ADME, organism-based; parameters: dose 10 mg/kg, route oral; details: in vivo
[9] = Half life in Nu/Nu Balb Harlan mouse at 10 mg/kg, iv; assay type: ADME, organism-based; parameters: dose 10 mg/kg, route intravenous; details: in vivo; summary of the method: as §1
[10] = Terminal half life in Nu/Nu Balb Harlan mouse at 10 mg/kg, po; assay type: ADME, organism-based; parameters: dose 10 mg/kg, route oral; details: in vivo, read-out: beta t1/2 (converted)
[11] = Clearance in Nu/Nu Balb Harlan mouse at 10 mg/kg, iv; assay type: ADME, organism-based; parameters: dose 10 mg/kg, route intravenous; details: in vivo; summary of the method: as §1
[12] = Oral bioavailability in Nu/Nu Balb Harlan mouse at 10 mg/kg; assay type: ADME, organism-based; details: in vivo
MOLM-13 = test: Antiproliferative activity against human MOLM13 cells; assay type: functional, cell-based
MOLT-4 = test: Antiproliferative activity against human MOLT4 cells; assay type: functional, cell-based
[13] = molecular target: Glycogen synthase kinase-3 beta (Homo sapiens, UniProt P49841); test: Inhibition of GSK3-beta
[14] = molecular target: RAC-alpha serine/threonine-protein kinase (Homo sapiens, UniProt P31749); test: Inhibition of AKT1
[15] = Intrinsic clearance in rat hepatocytes at 1 uM; assay type: ADME, cell-based, Liver, Hepatocyte; details: read-out: CLH
[16] = Inhibition of NIM
[17] = molecular target: Tyrosine-protein kinase ABL1 (Homo sapiens, UniProt P00519); test: Inhibition of c-ABL
[18] = molecular target: Vascular endothelial growth factor receptor 3 (Homo sapiens, UniProt P35916); test: Inhibition of VEGFR3
[19] = molecular target: Cyclin-dependent kinase 2/cyclin E1 (Homo sapiens, UniProt P24941); test: Inhibition of CDK2/cyclin E; assay type: protein-complex assay
[20] = molecular target: Fibroblast growth factor receptor 1 (Homo sapiens, UniProt P11362); test: Inhibition of FGFR1
Aurora kinase B = Aurora kinase B (Homo sapiens, UniProt Q96GD4); test: Inhibition of Aurora-B
[21] = Apparent permeability of the compound by PAMPA; assay type: ADME
Insulin receptor = Insulin receptor (Homo sapiens, UniProt P06213); test: Inhibition of IR
Caco-2 = test: Apparent permeability across human Caco2 cells; assay type: ADME, cell-based
[22] = molecular target: Mitogen-activated protein kinase 14 (Homo sapiens, UniProt Q16539); test: Inhibition of P38alpha
Chain of Mitogen-activated protein kinase 14 (Q16539 whole entry): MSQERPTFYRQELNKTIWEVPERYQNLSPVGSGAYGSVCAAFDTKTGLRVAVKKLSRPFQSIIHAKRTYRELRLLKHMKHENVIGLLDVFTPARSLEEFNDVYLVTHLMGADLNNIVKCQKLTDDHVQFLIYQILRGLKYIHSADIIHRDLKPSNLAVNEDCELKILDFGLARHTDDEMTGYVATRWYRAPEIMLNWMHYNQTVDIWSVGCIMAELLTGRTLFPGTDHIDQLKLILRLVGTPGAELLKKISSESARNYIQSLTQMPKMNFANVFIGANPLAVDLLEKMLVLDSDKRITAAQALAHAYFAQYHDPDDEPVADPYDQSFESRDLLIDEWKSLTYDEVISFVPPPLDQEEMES

[23] = molecular target: Cyclin-dependent kinase 1/cyclin B1 (Homo sapiens, UniProt P06493); test: Inhibition of CDK1/cyclin B; assay type: protein-complex assay
A-375 = test: Antiproliferative activity against human A375 cells; assay type: functional, cell-based
[24] = molecular target: Protein-tyrosine kinase 6 (Homo sapiens, UniProt Q13882); test: Inhibition of BRK
[25] = molecular target: MAP kinase-activated protein kinase 2 (Homo sapiens, UniProt P49137); test: Inhibition of MAP-KAPK2
Chain of MAP kinase-activated protein kinase 2 (P49137 whole entry): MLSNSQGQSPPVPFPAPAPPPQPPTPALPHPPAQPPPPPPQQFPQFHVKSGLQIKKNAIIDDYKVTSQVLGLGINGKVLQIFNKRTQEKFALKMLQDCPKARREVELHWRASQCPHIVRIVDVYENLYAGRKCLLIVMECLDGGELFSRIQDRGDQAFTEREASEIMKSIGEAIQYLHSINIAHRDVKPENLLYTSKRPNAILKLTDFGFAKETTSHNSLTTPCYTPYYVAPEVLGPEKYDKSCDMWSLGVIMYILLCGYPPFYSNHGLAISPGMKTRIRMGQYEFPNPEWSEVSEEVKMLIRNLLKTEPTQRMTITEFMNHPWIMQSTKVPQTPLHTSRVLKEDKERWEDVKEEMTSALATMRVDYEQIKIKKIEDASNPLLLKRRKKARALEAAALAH

[26] = molecular target: Cell division cycle 7-related protein kinase (Homo sapiens, UniProt O00311); test: Inhibition of CDC7
[27] = Inhibition of PDGFR
[28] = molecular target: Mitogen-activated protein kinase 1 (Homo sapiens, UniProt P28482); test: Inhibition of ERK2
[29] = Solubility of the compound at pH 7; assay type: physicochemical; details: buffer
MDA-MB-468 = test: Antiproliferative activity against human MDA-MB-468 cells; assay type: functional, cell-based
[30] = molecular target: Serine/threonine-protein kinase Nek6 (Homo sapiens, UniProt Q9HC98); test: Inhibition of NEK6
K562 = test: Antiproliferative activity against human K562 cells; assay type: functional, cell-based
[31] = molecular target: Epidermal growth factor receptor (Homo sapiens, UniProt P04626+P00533+Q15303+P21860); test: Inhibition of EGFR1; assay type: protein assay
[32] = Inhibition of SULU1
[33] = molecular target: Hepatocyte growth factor receptor (Homo sapiens, UniProt P08581); test: Inhibition of MET
[34] = Intrinsic clearance in human liver microsomes at 1 uM; assay type: ADME, Microsome; details: read-out: CLH
[35] = molecular target: Inhibitor of nuclear factor kappa-B kinase subunit beta (Homo sapiens, UniProt O14920); test: Inhibition of IKK2
Chain of Inhibitor of nuclear factor kappa-B kinase subunit beta (O14920 whole entry): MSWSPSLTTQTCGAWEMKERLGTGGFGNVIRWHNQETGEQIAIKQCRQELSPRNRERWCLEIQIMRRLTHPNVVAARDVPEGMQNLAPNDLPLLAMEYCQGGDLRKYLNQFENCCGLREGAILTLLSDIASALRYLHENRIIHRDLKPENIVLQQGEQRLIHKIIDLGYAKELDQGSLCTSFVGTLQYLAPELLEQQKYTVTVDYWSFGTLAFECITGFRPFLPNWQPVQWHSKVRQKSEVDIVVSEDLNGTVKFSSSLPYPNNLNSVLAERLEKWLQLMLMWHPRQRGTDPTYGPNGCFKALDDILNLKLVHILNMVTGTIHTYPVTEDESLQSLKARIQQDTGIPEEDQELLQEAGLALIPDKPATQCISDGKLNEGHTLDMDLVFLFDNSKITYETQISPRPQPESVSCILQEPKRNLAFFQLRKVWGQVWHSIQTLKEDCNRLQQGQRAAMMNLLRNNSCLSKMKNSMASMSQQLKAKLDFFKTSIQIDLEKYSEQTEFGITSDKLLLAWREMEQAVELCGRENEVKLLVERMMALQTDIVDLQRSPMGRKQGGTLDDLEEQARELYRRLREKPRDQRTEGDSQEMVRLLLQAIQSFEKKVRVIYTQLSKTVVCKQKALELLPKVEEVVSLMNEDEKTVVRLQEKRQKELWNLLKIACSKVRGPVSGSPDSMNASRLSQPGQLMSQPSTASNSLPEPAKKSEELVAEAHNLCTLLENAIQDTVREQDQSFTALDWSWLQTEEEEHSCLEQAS

[36] = molecular target: Tyrosine-protein kinase JAK2 (Homo sapiens, UniProt O60674); test: Inhibition of JAK2
[37] = Inhibition of CK2
[38] = molecular target: Serine/threonine-protein kinase PAK 4 (Homo sapiens, UniProt O96013); test: Inhibition of PAK4
Chain of Serine/threonine-protein kinase PAK 4 (O96013 whole entry): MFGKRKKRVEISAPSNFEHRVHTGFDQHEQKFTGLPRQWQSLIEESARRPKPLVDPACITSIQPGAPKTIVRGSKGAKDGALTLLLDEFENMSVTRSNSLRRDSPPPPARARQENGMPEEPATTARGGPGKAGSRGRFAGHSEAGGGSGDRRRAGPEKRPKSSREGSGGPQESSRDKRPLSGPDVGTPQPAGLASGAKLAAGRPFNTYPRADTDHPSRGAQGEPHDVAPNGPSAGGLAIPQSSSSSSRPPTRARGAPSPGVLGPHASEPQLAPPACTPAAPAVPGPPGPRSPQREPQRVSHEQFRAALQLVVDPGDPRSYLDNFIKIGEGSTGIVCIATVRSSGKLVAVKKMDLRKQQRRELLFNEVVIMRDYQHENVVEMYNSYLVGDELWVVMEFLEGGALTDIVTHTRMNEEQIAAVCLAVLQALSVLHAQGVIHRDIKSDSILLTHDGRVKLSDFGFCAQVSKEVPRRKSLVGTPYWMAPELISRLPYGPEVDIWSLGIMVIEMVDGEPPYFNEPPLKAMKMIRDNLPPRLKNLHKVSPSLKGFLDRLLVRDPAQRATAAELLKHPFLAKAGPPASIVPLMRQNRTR

[39] = Antiproliferative activity against human SUP-M2 cells; assay type: functional, cell-based
[40] = molecular target: Vascular endothelial growth factor receptor 2 (Homo sapiens, UniProt P35968); test: Inhibition of VEGFR2
LNCaP = test: Antiproliferative activity against human LNCAP cells; assay type: functional, cell-based
[41] = molecular target: High affinity nerve growth factor receptor (Homo sapiens, UniProt P04629); test: Inhibition of TRKA
[42] = molecular target: Insulin-like growth factor 1 receptor (Homo sapiens, UniProt P08069); test: Inhibition of IGFR1
[43] = Tmax in Nu/Nu Balb Harlan mouse at 10 mg/kg, po; assay type: ADME, organism-based; parameters: dose 10 mg/kg, route oral; details: in vivo
HCT-116 = test: Antiproliferative activity against human HCT116 cells; assay type: functional, cell-based
[44] = molecular target: Protein kinase C beta type (Homo sapiens, UniProt P05771); test: Inhibition of PKCbeta
[45] = molecular target: Tyrosine-protein kinase Lck (Homo sapiens, UniProt P06239); test: Inhibition of LCK
[46] = molecular target: Mast/stem cell growth factor receptor Kit (Homo sapiens, UniProt P10721); test: Inhibition of KIT
[47] = molecular target: Serine/threonine-protein kinase Chk1 (Homo sapiens, UniProt O14757); test: Inhibition of CHK1
Chain of Serine/threonine-protein kinase Chk1 (O14757 whole entry): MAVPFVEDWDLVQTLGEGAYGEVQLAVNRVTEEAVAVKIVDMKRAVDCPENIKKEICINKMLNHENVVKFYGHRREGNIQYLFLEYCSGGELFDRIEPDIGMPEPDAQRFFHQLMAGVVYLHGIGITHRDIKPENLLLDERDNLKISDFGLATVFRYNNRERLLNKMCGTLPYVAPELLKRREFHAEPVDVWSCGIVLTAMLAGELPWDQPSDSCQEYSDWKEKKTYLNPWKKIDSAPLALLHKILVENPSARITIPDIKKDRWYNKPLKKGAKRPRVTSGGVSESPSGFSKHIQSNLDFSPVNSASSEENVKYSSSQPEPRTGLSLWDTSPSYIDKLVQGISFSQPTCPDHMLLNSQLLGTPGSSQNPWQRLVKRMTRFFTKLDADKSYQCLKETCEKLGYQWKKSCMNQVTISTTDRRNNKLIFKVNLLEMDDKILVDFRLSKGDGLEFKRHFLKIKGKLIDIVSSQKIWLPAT

[48] = molecular target: Serine/threonine-protein kinase 26 (Homo sapiens, UniProt Q9P289); test: Inhibition of MST4
[49] = molecular target: Cyclin-dependent kinase 4/cyclin D1 (Homo sapiens, UniProt P11802); test: Inhibition of CDK4/cyclin D1; assay type: protein-complex assay
[50] = molecular target: cAMP-dependent protein kinase catalytic subunit alpha (Homo sapiens, UniProt P17612); test: Inhibition of PKAalpha
[51] = molecular target: Cyclin-dependent kinase 5 activator 1 (Homo sapiens, UniProt Q15078); test: Inhibition of CDK5/P25
Chain of Cyclin-dependent kinase 5 activator 1 (Q15078 whole entry): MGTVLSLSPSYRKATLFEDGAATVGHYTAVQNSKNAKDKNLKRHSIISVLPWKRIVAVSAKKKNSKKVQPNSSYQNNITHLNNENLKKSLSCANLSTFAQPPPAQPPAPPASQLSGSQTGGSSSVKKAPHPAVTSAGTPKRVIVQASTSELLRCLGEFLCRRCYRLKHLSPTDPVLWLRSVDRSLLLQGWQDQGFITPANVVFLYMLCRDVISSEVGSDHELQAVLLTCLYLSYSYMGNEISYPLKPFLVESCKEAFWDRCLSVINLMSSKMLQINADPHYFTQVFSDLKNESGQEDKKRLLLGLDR

[52] = molecular target: Proto-oncogene tyrosine-protein kinase receptor Ret (Homo sapiens, UniProt P07949); test: Inhibition of RET

Chain of Serine/threonine-protein kinase PLK1 (P53350 whole entry): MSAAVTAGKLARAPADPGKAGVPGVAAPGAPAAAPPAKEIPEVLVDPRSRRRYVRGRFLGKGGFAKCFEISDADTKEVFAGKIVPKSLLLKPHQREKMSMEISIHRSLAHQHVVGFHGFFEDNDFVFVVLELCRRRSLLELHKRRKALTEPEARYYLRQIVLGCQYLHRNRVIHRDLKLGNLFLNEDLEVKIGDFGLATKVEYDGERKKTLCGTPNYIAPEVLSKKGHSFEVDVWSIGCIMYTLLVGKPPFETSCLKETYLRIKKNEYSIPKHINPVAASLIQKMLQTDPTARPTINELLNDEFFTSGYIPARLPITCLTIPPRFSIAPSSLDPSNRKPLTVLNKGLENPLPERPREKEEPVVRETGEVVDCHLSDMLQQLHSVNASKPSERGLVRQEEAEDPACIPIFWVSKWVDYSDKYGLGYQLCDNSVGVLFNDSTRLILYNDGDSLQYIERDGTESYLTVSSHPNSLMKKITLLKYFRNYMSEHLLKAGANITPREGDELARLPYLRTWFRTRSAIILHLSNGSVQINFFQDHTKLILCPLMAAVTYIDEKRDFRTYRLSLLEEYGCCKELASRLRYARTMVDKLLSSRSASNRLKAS

In the case of `Cn1cc(C(N)=O)cc1-c1ccnc(Nc2cc(N3CCNCC3)ccc2OC(F)(F)F)n1`, the IC50 [1] is reported as 0.018 µM, the IC50 [2] is reported as > 10 µM and the IC50 [3] is reported as > 10 µM. The IC50 (Aurora kinase A) was > 10 µM, the IC50 [4] was > 10 µM and the IC50 (A2780) was 0.61 µM.
`CN1CCN(c2ccc(OC(F)(F)F)c(Nc3nccc(-c4cc(C(N)=O)cn4C)n3)c2)CC1.O=C(O)C(F)(F)F` showed an AUC(0-inf) [5] of 5.41 µM·h, a Vd [6] of 2.5 L/kg and an AUC(0-inf) [7] of 1.92 µM·h. The Cmax [8] was 760 nM, the half-life [9] was 39 min and the half-life [10] was 102 min. The clearance [11] was 74.7 mL/min/kg and the bioavailability [12] was 36%.
With `CN1CCN(c2ccc(OC(F)(F)F)c(Nc3nccc(-c4cc5c(n4CC(F)(F)F)CCNC5=O)n3)c2)CC1` the IC50 [1] was 0.028 µM, the IC50 [2] was > 10 µM and the IC50 [3] was > 10 µM. For the same compound, the IC50 (Aurora kinase A) was > 10 µM, the IC50 [4] was > 10 µM and the IC50 (A2780) was 0.062 µM.
In the case of `NC(=O)c1c[nH]c(-c2ccnc(N)n2)c1`, the IC50 [1] is reported as > 10 µM, the IC50 [3] is reported as > 10 µM and the IC50 (Aurora kinase A) is reported as > 10 µM.
For `CN1CCN(c2ccc(OC(F)(F)F)c(Nc3nccc(-c4cc(C(N)=O)cn4C)n3)c2)CC1`, the IC50 (MOLM-13) was 0.201 µM, the IC50 (MOLT-4) was 0.253 µM and the IC50 [13] was > 10 µM. The IC50 [14] was > 10 µM, the CLint scaled at 1 µM [15] was 408 mL/min/kg and the IC50 [16] was > 10 µM. For the same compound, the IC50 [17] was > 10 µM, the IC50 [18] was > 10 µM and the IC50 [19] was > 10 µM. For the same compound, the IC50 [20] was > 10 µM, the IC50 (Aurora kinase B) was > 10 µM and the Papp [21] was 50 ×10⁻⁶ cm/s. For the same compound, the IC50 (Insulin receptor) was > 10 µM, the Papp (Caco-2) was “permeable” and the IC50 [22] was > 10 µM. For the same compound, the IC50 [23] was > 10 µM, the IC50 (A-375) was 0.386 µM and the IC50 [24] was > 10 µM. For the same compound, the IC50 [25] was > 10 µM, the IC50 [26] was > 10 µM and the IC50 [27] was > 10 µM. The IC50 [28] was > 10 µM, the solubility [29] was 174 µM (≈ 82.7 µg/mL) and the IC50 (MDA-MB-468) was 0.624 µM. For the same compound, the IC50 [30] was > 10 µM, the IC50 (K562) was 0.59 µM and the IC50 [31] was > 10 µM. For the same compound, the IC50 [32] was > 10 µM, the IC50 [33] was > 10 µM and the CLint scaled at 1 µM [34] was 14.9 mL/min/kg. The IC50 [35] was > 10 µM, the IC50 [36] was > 10 µM and the IC50 [37] was 0.951 µM. For the same compound, the IC50 [2] was > 10 µM, the IC50 [38] was > 10 µM and the IC50 [39] was 0.647 µM. For the same compound, the IC50 [40] was > 10 µM, the IC50 (LNCaP) was 0.28 µM and the IC50 [41] was > 10 µM. The IC50 [42] was > 10 µM, the IC50 [3] was > 10 µM and the Tmax [43] was 30 min. For the same compound, the IC50 (HCT-116) was 0.52 µM, the IC50 [44] was > 10 µM and the IC50 [45] was > 10 µM. For the same compound, the IC50 (Aurora kinase A) was > 10 µM, the IC50 [46] was > 10 µM and the IC50 [47] was > 10 µM. The IC50 [48] was > 10 µM, the IC50 [49] was > 10 µM and the IC50 [50] was > 10 µM. The IC50 [51] was > 10 µM, the IC50 [4] was > 10 µM and the IC50 [52] was > 10 µM. For the same compound, the IC50 (A2780) was 0.36 µM.
In the case of `CN1CCN(c2ccc(OC(F)(F)F)c(Nc3nccc(-c4cc5c(n4CCO)CCNC5=O)n3)c2)CC1`, the IC50 [1] is reported as 0.102 µM, the IC50 [2] is reported as > 10 µM and the IC50 [3] is reported as > 10 µM. For the same compound, the IC50 (Aurora kinase A) was > 10 µM, the IC50 [4] was > 10 µM and the IC50 (A2780) was 0.722 µM.
For `Nc1nccc(-c2cc3c([nH]2)CCNC3=O)n1`, the IC50 [1] was 1.13 µM, the IC50 [3] was 0.219 µM and the IC50 (Aurora kinase A) was > 10 µM. For the same compound, the IC50 (A2780) was 1.53 µM.
